Test results as given in PubChem BioAssay.
Calls of active or inactive are those of the source.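 The calls were made as follows, unless noted: active = NADPH fluorescence slope more negative than the mean of all samples by about 3 SD, 99.7% confidence; inactive = the rest.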

How the values were obtained:
[1] = inhibitors of TNFa-induced NFkB p65 translocation, primary screen, imaging, HUVEC, MLSMR starter and 10KST1 sets (AID 438;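 active = inhibition above 20% together with a positive visual image hit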;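 also: compound added about 3h40 before a 20 min TNFalpha stimulation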;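 as to inhibition: signal is the nuclear over cytoplasmic p65 intensity ratio per well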); conditions: HUVEC TNFa-induced p65 nuclear translocation; cell count: measured here: nuclei count (cytotoxicity indicator), at 2.08 µM; inhibition: at 2 µM, stronger effect = higher value, 0% TNFa-plus-vehicle, 100% no-TNFa wells
[2] = inhibitors of E-selectin induction by TNFa, primary screen, imaging, HUVEC, immunofluorescence, MLSMR starter and 10KST1 sets (AID 487;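 active = visually confirmed hit in the image check and inhibition above 20%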;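 as to inhibition: signal is fraction of cell area covered by stained E-selectin grains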;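 as to nuclei count: 100% = median nuclei count of all wells on the same plate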); conditions: HUVEC TNFalpha-induced E-selectin immunofluorescence imaging, at 2 µM; inhibition: stronger effect = higher value; nuclei count: measured here: cell number, toxicity
[3] = DUSP6 inhibitors restoring Erk phosphorylation by chemical complementation, primary imaging in DUSP6-transfected HeLa (AID 609;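 active = compounds giving at least 50% inhibition in the cell-based MKP-3 phosphatase rescue imaging test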;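 as to inhibition: phospho-Erk level distribution per well compared with pooled transfected vehicle control wells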); conditions: HeLa MKP-3 transfected, phospho-Erk imaging KS statistic, at 10 µM, cells stimulated with TPA for 15 min
[4] = target: Dual specificity protein phosphatase 6 (Homo sapiens) (UniProt Q16828); test: as above; conditions: HeLa MKP-3 transfected, phospho-Erk imaging KS statistic; at 10 µM; stronger effect = higher value; cells stimulated with TPA for 15 min
[5] = target: Voltage-gated potassium channel subunit beta-2 (Rattus norvegicus) (UniProt P62483); test: KvBeta enzyme negative modulators, primary screen, biochemical, NADPH fluorescence (AID 622;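 active = fluorescence slope higher than the sample average by over 3 SD, cut at about -0.22 in these data, passing the limit was not always enough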;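 also: slope of raw intensity against log time taken from 70 to 1610 s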); conditions: recombinant KvBeta, 4-cyanobenzaldehyde reduction, at 10 µM, stronger effect = higher value
[6] = target: Voltage-gated potassium channel subunit beta-2 (Rattus norvegicus) (UniProt P62483); test: KvBeta positive modulators, primary screen, biochemical, NADPH fluorescence (AID 623); conditions: Recombinant KvBeta, NADPH fluorescence decrease slope, 10 min; at 10 µM; stronger effect = lower value;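 also: fluorescence intensity change per second fitted from 20 to 320 s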
[7] = target: Muscarinic acetylcholine receptor M4 (Homo sapiens) (UniProt P08173); test: compounds altering M4/GIRK thallium flux, either direction, primary screen, M4 allosteric agonist project, cell-based, HEK293 M4/GIRK, BTC-AM (AID 625;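 active = fluorescence slope after compound addition differing from the mean of all tested samples at 99.7% confidence, mostly higher but some lower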;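 also: thallium influx through GIRK channels coupled to M4 in HEK293 cells with BTC-AM dye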); conditions: at 10 µM, actives lie on both sides
In short: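 Assay system: HEK293 cells with M4 receptor and GIRK channels / Controls: carbachol and DMSO controls / Schedule: 1 h dye loading, 2 min kinetic read / Technique: kinetic fluorescence with BTC-AM dye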

[8] = inhibitors of larval lipid processing in zebrafish, primary screen, whole organism, PED6 fluorescence, gall bladder and intestine (AID 686;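 active = a full or partial loss of lipid-probe fluorescence in the fish gall bladder, intestine or both, judged by eye; inactive = no fluorescence loss, or compound toxic to the fish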;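 also: larvae 5 to 7 days old with five fish per well; signal comes from phospholipase A2 cleavage of quenched PED6 carried via bile; overnight exposure to compound and PED6 before scoring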); conditions: Zebrafish larvae PED6 lipid processing, fluorescence scoring; screened at 20 µM (by protocol)
In short: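 Doses: 20 µM single dose. Test system: live zebrafish larvae aged 5-7 days, whole organism. Quantity: five larvae per well. Measured by: By-eye fluorescence microscopy. Reagent: ingested quenched lipid PED6 at 100 nM. Read-out: visual per-well fluorescence inhibition score. Times: overnight exposure of larvae to compound plus PED6.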

[9] = inhibitors of Chlamydomonas gravitaxis, primary screen, whole organism, Chlamydomonas reinhardtii, WT vs cilia-less mutant, absorbance, 96-well (AID 463189;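 active = inhibition at or above 50% relative to wild type and mutant plate controls; inactive = inhibition below 50%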;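 also: 0% = wild type cc124 cells in DMSO and 100% = ciliumless bld1 mutant cells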); conditions: OD600 absorbance, 2 days, at 10 µM, stronger effect = higher value
[10] = measured here: cell density z-score
[11] = measured here: nuclear c-Myc green intensity z-score
[12] = measured here: nuclear pErk red intensity z-score, stronger effect = higher value

Sequence of Dual specificity protein phosphatase 6 (Homo sapiens) (Q16828 whole entry, looked up): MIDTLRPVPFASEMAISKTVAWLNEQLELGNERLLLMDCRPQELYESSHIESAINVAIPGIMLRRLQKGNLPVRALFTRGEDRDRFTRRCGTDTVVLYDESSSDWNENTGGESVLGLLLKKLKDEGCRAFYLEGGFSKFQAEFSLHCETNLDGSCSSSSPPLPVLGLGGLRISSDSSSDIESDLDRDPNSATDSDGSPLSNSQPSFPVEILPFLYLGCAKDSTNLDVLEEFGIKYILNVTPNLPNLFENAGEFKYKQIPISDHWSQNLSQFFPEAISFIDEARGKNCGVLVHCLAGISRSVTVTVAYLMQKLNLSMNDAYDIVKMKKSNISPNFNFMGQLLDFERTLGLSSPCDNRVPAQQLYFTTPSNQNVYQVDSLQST
Sequence of Voltage-gated potassium channel subunit beta-2 (Rattus norvegicus) (P62483 whole entry, looked up): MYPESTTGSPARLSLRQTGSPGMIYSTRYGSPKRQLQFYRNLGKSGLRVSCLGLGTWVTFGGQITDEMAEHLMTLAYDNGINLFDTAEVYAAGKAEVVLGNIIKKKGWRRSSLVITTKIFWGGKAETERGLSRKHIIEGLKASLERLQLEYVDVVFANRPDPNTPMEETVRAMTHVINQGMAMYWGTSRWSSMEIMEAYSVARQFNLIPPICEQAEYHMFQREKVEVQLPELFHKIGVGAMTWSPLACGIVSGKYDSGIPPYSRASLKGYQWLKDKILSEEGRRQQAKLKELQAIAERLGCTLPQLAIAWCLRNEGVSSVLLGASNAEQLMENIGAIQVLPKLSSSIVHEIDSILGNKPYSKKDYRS
Sequence of Muscarinic acetylcholine receptor M4 (Homo sapiens) (P08173 whole entry, looked up): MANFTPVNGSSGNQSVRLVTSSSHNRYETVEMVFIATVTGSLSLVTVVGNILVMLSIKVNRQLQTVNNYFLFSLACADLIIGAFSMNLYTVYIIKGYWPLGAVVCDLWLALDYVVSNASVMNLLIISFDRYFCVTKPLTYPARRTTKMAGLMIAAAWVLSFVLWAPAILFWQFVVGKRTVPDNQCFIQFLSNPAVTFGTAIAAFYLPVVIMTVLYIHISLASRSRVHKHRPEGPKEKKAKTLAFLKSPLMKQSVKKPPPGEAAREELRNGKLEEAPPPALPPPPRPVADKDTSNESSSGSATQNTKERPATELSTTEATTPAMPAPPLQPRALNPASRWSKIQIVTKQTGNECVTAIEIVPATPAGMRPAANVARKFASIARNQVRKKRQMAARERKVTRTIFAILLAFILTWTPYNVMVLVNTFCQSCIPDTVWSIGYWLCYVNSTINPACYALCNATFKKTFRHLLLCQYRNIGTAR

| SMILES | cell count [1] | inhibition [1] | inhibition [2] | nuclei count [2] [%] | z-score [3, 10] | z-score [3, 11] | z-score [3, 12] | inhibition [4] | fluorescence slope [5] | NADPH fluorescence slope [6] | fluorescence slope [7] | outcome [8] | inhibition [9] |
| --- | --- | --- | --- | --- | --- | --- | --- | --- | --- | --- | --- | --- | --- |
| O=c1c2sc3nc(N4CCOCC4)c4c(c3c2ncn1Cc1ccco1)CCCC4 | 502 | 2.3% (inactive) | -62.8% (inactive) | 143 | -0.769 | -0.213 | 0.589 | 21.8% (inactive) | -0.369 (inactive) | -1.9e-05 (inactive) | 0.00575 (inactive) | inactive | 30% (inactive) |
| CSc1nncc(=O)[nH]1 | 642 | 1.5% (inactive) | -96.8% (inactive) | 160 | 0.525 | -0.545 | -0.327 | 6.51% (inactive) | -0.452 (inactive) | -4.4e-05 (inactive) | 0.00648 (inactive) | inactive | -3.84% (inactive) |
| CCOC(=O)C1CCN(c2nc3ccccc3nc2C(C#N)C(=O)OC(C)COC)CC1 (centres undefined) | 633 | -11.6% (inactive) | -4.7% (inactive) | 160 | 0.378 | -0.378 | -0.33 | -5.81% (inactive) | -0.488 (inactive) | -8.1e-05 (inactive) | 0.00472 (inactive) | inactive | 6.91% (inactive) |
| CCCCCSc1nc(N2CCOCC2)c2c(c1C#N)CC(C)(C)OC2 | 527 | -4.1% (inactive) | 47.4% (inactive) | 82.5 | -0.00236 | 0.148 | -1.7 | -11.4% (inactive) | -0.426 (inactive) | 1.5e-05 (inactive) | 0.00771 (inactive) | inactive | 16.6% (inactive) |
| Cc1nc(SCC(=O)Nc2ccc3c(c2)OCO3)c(C#N)c2c1CCCC2 | 490 | 1.3% (inactive) | -215% (inactive) | 145 | -0.268 | -1.41 | 0.298 | 9.37% (inactive) | -0.472 (inactive) | -4e-05 (inactive) | 0.00555 (inactive) | inactive | 19.8% (inactive) |
| COC(=O)CCc1c(C)[nH]c(=S)[nH]c1=O | 364 | -0.7% (inactive) | -74.5% (inactive) | 111 | -0.296 | -0.397 | -1.03 | -4.78% (inactive) | -0.521 (inactive) | -2.4e-05 (inactive) | 0.00625 (inactive) | inactive | -5.54% (inactive) |
| Cc1cc2ccccc2cc(C)c1=O | 388 | -6.2% (inactive) | -120% (inactive) | 168 | 1.48 | 0.00969 | -1.01 | -0.584% (inactive) | -0.453 (inactive) | -9e-05 (inactive) | 0.00444 (inactive) | inactive | -12% (inactive) |
| COc1cc(S(=O)(=O)N2CCN(C)CC2)c(OC)cc1Br | 616 | 13.9% (inactive) | -43.1% (inactive) | 114 | 0.0206 | -1.18 | -0.865 | 1.63% (inactive) | -0.424 (inactive) | -3.6e-05 (inactive) | 0.00502 (inactive) | inactive | 21% (inactive) |
| CCc1nc(N2CCCC2)c(C#N)c2c1CCCC2 | 422 | 2.1% (inactive) | -71.3% (inactive) | 118 | -1.3 | 0.104 | 0.215 | -6.59% (inactive) | -0.506 (inactive) | 3e-05 (inactive) | 0.00476 (inactive) | inactive | -11.4% (inactive) |
| Cc1ccc(-n2ncc3c(NCCCOC(C)C)ncnc32)c(C)c1 | 586 | -13.1% (inactive) | 45.2% (inactive) | 161 | -1.65 | 1.1 | -0.077 | 1.42% (inactive) | -0.408 (inactive) | -4.3e-05 (inactive) | 0.00603 (inactive) | inactive | 39% (inactive) |
| COC(=O)c1ccc(C2/C(=C(\O)c3ccc(OC)c(C)c3)C(=O)C(=O)N2c2cc(C)on2)cc1 (centres undefined) | 664 | -16.1% (inactive) | -48.1% (inactive) | 165 | -1.19 | 0.297 | 0.0353 | -1.12% (inactive) | -0.444 (inactive) | -3.1e-05 (inactive) | 0.00525 (inactive) | inactive | 16.4% (inactive) |
| CS(=O)(=O)c1ccc2nc(NC(NC(=O)c3ccco3)(C(F)(F)F)C(F)(F)F)sc2c1 | 376 | -6.2% (inactive) | 9.6% (inactive) | 162 | -0.876 | 1.31 | 0.831 | 3.42% (inactive) | -0.451 (inactive) | -8.9e-05 (inactive) | 0.00497 (inactive) | inactive | 2.54% (inactive) |
| CC1(C)C2CCC1(C)C(OC(=O)CC(=O)O)C2 (centres undefined) | 566 | -2% (inactive) | -63.5% (inactive) | 143 | 0.899 | -0.605 | 0.67 | 1.98% (inactive) | -0.382 (inactive) | -4.1e-05 (inactive) | 0.00679 (inactive) | inactive | 5.19% (inactive) |
